# Measured values pooled from the literature.
# Each line is one published result; the experiments were not run side by side.
# Cell line: UACC-62
# Read-out: cell growth or viability
SMILES,test,conditions,measurement,result
COc1ccc(C(=O)/C=C/c2cccnc2)cc1S(N)(=O)=O,SRB,48 h,GI50,12900 nM
Cc1cc(C)n(C(=S)[S][Au][PH](CCCCCC[PH]([Au][S]C(=S)n2nc(C)cc2C)(c2ccccc2)c2ccccc2)(c2ccccc2)c2ccccc2)n1,,,GI50,250 nM
COc1cc(-c2ccc(-c3ccc(C(=N)N)nc3)s2)cc(OC)c1OC,SRB,,GI50,1730 nM
COc1ccc(C(=O)/C=C/c2cccc3ccccc23)cc1S(N)(=O)=O,SRB,10 µM,inhibition,158%
O=C1NC(=NCc2cccs2)S/C1=C\c1ccc2ncccc2c1,,,IC50,> 10000 nM
COc1cccc(Oc2ccccc2NC(=O)CNC(=O)c2cccc3ccccc23)c1,SRB,48 h,GI50,209 nM
COc1ccc(-c2ccc(-c3ccc(C(=N)N)nc3)s2)cc1,SRB,,GI50,1810 nM
O=C1NCCc2[nH]c(-c3ccncc3)cc21,,,IC50,6120 nM
